Reference: article PMC6545551 (ACS Omega, 2019)
Where two headings read alike, the source gives them in different places.

How the values were obtained:
ovine COX-1 = target: T1, ovine COX-1 (Ovis aries, UniProt P05979); assay: Inhibition of purified ovine COX-1; type: biochemical
T1 sequence (P05979 25-600): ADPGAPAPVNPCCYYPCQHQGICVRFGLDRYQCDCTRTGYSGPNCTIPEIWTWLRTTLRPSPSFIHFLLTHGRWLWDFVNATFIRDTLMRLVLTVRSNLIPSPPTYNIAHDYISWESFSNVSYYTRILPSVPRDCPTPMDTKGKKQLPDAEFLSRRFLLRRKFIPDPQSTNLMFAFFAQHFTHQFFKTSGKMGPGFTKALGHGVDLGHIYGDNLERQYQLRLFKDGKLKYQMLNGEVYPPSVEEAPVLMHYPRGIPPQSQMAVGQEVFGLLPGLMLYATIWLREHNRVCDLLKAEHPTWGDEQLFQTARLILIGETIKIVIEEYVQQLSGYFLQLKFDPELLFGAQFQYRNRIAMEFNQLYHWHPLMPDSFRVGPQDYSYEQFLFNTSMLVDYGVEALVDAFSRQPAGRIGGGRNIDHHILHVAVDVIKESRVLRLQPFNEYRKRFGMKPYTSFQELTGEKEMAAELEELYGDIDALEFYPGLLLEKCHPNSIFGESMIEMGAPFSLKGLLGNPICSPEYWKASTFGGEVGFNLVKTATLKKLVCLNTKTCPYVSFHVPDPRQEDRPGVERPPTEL

mouse COX-2 = target: T2, mouse COX-2 (Mus musculus, UniProt Q05769); assay: Inhibition of purified COX-2; type: biochemical
T2 sequence (Q05769 18-604): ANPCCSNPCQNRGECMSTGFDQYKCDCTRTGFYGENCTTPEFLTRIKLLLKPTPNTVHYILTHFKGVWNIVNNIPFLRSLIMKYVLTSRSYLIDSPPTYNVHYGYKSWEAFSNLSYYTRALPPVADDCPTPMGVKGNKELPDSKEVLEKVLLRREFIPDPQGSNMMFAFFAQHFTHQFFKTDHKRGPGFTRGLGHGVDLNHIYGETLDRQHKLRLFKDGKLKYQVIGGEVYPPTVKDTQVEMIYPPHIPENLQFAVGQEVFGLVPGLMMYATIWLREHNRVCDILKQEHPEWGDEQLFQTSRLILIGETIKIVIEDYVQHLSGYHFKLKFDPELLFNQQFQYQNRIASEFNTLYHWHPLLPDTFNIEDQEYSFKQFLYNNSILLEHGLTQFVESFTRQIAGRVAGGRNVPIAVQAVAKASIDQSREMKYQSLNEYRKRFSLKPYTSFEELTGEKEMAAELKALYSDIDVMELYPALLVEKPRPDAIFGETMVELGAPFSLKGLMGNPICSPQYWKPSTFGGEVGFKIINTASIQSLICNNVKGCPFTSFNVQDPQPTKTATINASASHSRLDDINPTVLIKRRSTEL

COX-1 in OVCAR3 cells = COX-1 in OVCAR3 cells (Homo sapiens, UniProt P23219); assay: Inhibition of COX-1 in intact OVCAR3 cells; type: cell-based
Sequence of COX-1 in OVCAR3 cells (P23219 24-599): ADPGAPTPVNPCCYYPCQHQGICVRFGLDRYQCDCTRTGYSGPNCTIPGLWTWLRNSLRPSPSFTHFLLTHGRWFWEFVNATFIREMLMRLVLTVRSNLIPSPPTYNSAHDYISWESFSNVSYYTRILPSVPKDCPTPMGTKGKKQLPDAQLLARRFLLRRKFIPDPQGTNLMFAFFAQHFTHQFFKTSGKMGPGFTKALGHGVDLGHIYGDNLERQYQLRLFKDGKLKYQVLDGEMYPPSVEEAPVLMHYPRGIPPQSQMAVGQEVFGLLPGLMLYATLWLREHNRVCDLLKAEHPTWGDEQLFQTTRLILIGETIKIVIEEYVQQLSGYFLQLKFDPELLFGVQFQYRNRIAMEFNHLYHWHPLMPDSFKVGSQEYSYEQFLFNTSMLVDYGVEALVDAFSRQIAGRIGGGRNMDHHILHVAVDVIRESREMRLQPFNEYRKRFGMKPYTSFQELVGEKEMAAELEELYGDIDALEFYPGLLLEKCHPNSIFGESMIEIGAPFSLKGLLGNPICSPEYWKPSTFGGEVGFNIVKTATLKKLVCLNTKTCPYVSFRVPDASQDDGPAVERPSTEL

[1] = target: T3, COX-2 in 1483 HNSCC cells (Homo sapiens, UniProt P35354); assay: Inhibition of COX-2 in intact 1483 HNSCC cells; type: cell-based
T3 sequence (P35354 18-604): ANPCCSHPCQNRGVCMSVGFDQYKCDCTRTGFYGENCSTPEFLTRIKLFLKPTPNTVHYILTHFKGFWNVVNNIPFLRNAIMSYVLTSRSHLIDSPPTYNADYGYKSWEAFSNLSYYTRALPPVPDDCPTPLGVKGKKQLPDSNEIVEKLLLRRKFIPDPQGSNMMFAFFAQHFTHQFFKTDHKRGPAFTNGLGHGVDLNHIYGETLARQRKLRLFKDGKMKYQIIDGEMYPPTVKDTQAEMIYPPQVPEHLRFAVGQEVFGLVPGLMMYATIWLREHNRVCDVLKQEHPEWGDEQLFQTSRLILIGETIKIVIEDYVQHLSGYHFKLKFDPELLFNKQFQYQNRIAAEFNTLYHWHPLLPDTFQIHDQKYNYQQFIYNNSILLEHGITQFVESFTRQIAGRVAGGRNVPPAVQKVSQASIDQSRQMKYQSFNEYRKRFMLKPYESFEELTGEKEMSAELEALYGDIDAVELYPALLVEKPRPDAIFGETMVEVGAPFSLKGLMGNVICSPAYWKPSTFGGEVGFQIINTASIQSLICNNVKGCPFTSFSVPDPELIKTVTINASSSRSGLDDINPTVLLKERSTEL

[2] = Plasma protein binding, mouse plasma; type: in vitro ADME
How it was run: (§1)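 Equilibrium dialysis in a high-throughput micro-equilibrium device, with test compound incubated in mouse, dog or human plasma at 37 °C. Samples were taken at 0 and 4.5 h and quantified by fast-gradient LC–MS/MS. Unbound fraction was calculated as buffer-side concentration divided by protein-side concentration. Recovery was the summed buffer and protein chamber concentrations relative to the 0 h concentration.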

[3] = Plasma protein binding, dog plasma; type: in vitro ADME
How it was run: as §1

[4] = Plasma protein binding, human plasma; type: in vitro ADME
How it was run: as §1

[5] = Plasma protein binding, free fraction across species; type: in vitro ADME; conditions: mouse, dog, human
How it was run: as §1

[6] = In vivo plasma half-life of FDF in mice; conditions: male, CD-1, mouse, ip, 10 mg/kg
[7] = In vivo biodistribution and defluorination of unlabeled FDF in C57BL/6 mice; set-up: species or system mouse; conditions: 10 mg/kg i.p., 60 min
How it was run: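 Male C57BL/6 mice (30 g, three per group) received unlabeled test compound at 10 mg/kg i.p. "at 10 min intervals." At 60 min, brain, lungs, heart, kidney, liver and muscle were taken, rinsed in cold PBS and frozen at −80 °C. Tissues were homogenized in acetonitrile, extracts dried and reconstituted in methanol/water. Quantitation was by C18 LC–MS/MS, SRM m/z 279 → 236, against a 1:1 methanol/water standard curve.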

| Structure (SMILES) | IC50 (ovine COX-1) [nM] | IC50 (COX-1 in OVCAR3 cells) [nM] | IC50 [1] [nM] | other results |
| --- | --- | --- | --- | --- |
| CC1(C)OC(=O)C(c2ccccc2)=C1c1ccccc1 [Compound 1, 5,5-Dimethyl-3,4-diphenylfuran-2(5H)-one] | 360 | 120 | > 5000 | Inhibition of purified COX-2 (in words) (mouse COX-2; at concentrations up to 25 μM): no inhibition |
| Cc1ccc(C2=C(c3ccccc3)C(=O)OC2(C)C)cc1 [Compound 2, 5,5-Dimethyl-3-phenyl-4-(p-tolyl)furan-2(5H)-one] | 50 | 490 | > 5000 |  |
| CC1(C)OC(=O)C(c2ccc(F)cc2)=C1c1ccccc1 [Compound 3, 3-(4-Fluorophenyl)-5,5-dimethyl-4-phenylfuran-2(5H)-one] | 640 | 280 | > 5000 |  |
| Cc1ccc(C2=C(c3ccc(F)cc3)C(=O)OC2(C)C)cc1 [Compound 4, 3-(4-Fluorophenyl)-5,5-dimethyl-4-(p-tolyl)furan-2(5H)-one] | 140 | 220 | > 5000 | fraction unbound at 4.5 h [2]: 0.025; fraction unbound at 4.5 h [3]: ~0.01; fraction unbound at 4.5 h [4]: ~0.01; fraction unbound at 4.5 h [5]: 0.0099 to 0.025; half-life [6]: 1.2 h; Defluorinated metabolite in other organs [7]: below the quantification limit; Uptake in the kidney (average) [7]: 8.87 nmol/g tissue; Uptake in the liver (overall average) [7]: 0.61 nmol/g tissue |
| Cc1ccc(C2=C(c3cccc(F)c3)C(=O)OC2(C)C)cc1 [Compound 5, 3-(3-Fluorophenyl)-5,5-dimethyl-4-(p-tolyl)furan-2(5H)-one] | 50 | 130 | > 5000 |  |
| Cc1ccc(C2=C(c3ccc(I)cc3)C(=O)OC2(C)C)cc1 [Compound 6, 3-(4-Iodophenyl)-5,5-dimethyl-4-(p-tolyl)furan-2(5H)-one] | 40 | 800 | > 5000 |  |
| COc1ccc([I+]c2ccc(C3=C(c4ccc(C)cc4)C(C)(C)OC3=O)cc2)cc1.Cc1ccc(S(=O)(=O)[O-])cc1 [Compound 7, (4-(5,5-Dimethyl-2-oxo-4-(p-tolyl)-2,5-dihydrofuran-3-yl)phenyl)(4-methoxyphenyl)iodonium Tosylate] | > 25000 | > 5000 | > 5000 | Inhibition of purified COX-1 (in words) (ovine COX-1): failed to inhibit; Inhibition of purified COX-2 (in words) (mouse COX-2): failed to inhibit; Inhibition of COX-1 in intact OVCAR3 cells (in words) (COX-1 in OVCAR3 cells): inactive; Inhibition of COX-2 in 1483 HNSCC cells (in words) [1]: inactive |
